Results published in ChEMBL document CHEMBL3120051, “Synthesis of novel 1,2-benzothiazine 1,1-dioxide-3-ethanone oxime N-aryl acetamide ether derivatives as potent anti-inflammatory agents and inhibitors of monocyte-to-macrophage transformation” (Eur J Med Chem, 2014).
Activity calls are given as the source filed them. The calls are words filed in the database; no cut-off is given here.

Key:
THP-1 [1] = test: Antiinflammatory activity in human THP1 cells assessed as inhibition of PMA-induced MCP-1 secretion incubated for 2 hrs prior to PMA challenge measured after 72 hrs by ELISA; format: functional, cell-based
Outline: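 THP-1 monocytes, 2×10^5/ml, received 5, 10 and 20 µM for 2 h before 100 nM PMA. Supernatant MCP-1 was measured by ELISA kit 72 h after PMA, with absorbance at 450 nm corrected at 570 nm and standard-curve quantitation. Percent inhibition is relative to control. IC50 is the predicted 50%-inhibition concentration, mean ± SD of three independent experiments.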

[2] = Cytotoxicity against human THP1 cells assessed as cell viability at 20 uM after 72 hrs by trypan blue dye exclusion assay; format: cell-based; conditions: THP-1 cells, read-out: Activity
Outline: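 THP-1 cells were seeded at 2×10^5 cells/ml in triplicate and exposed to 20 µM for 72 h. Cells were then harvested, resuspended in 0.4% trypan blue, and percent viable cells counted on an automated cell counter chamber.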

THP-1 [3] = test: Antiinflammatory activity in human THP1 cells assessed as inhibition of PMA-induced IL-8 secretion incubated for 2 hrs prior to PMA challenge measured after 48 hrs by ELISA; format: functional, cell-based
Outline: (§1)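 Seeded at 2×10^5/ml, THP-1 cells were pretreated 2 h with 5, 10 and 20 µM, then stimulated with 100 nM PMA. Supernatants were taken after 48 h and assayed by ELISA kit, read at 450 nm corrected at 570 nm, and quantified against standard curves (pg/ml). Percent inhibition was calculated versus control. IC50 is the predicted 50%-inhibition concentration, mean ± SD of three independent experiments.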

THP-1 [4] = test: Antiinflammatory activity in human THP1 cells assessed as inhibition of PMA-induced TNF-alpha secretion incubated for 2 hrs prior to PMA challenge measured after 48 hrs by ELISA; format: functional, cell-based; outline: as §1
THP-1 [5] = test: Antiinflammatory activity in human THP1 cells assessed as inhibition of PMA-induced increase in cell size at 10 uM incubated for 2 hrs prior to PMA challenge measured after 48 hrs by light microscopy; format: functional, cell-based
Outline: (§2)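 After 2 h pretreatment at 10 µM and 100 nM PMA for 48 h, THP-1 cultures had medium removed and were washed twice with warm DPBS. Phase-contrast light microscopy images were then used to assess adherence and monocyte/macrophage transformation.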

THP-1 [6] = test: Antiinflammatory activity in human THP1 cells assessed as inhibition of PMA-induced increase in mitochondrial number at 10 uM incubated for 2 hrs prior to PMA challenge measured after 48 hrs by confocal microscopy; format: functional, cell-based
Outline: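 Cells were treated in cover-glass-bottom dishes: 10 µM for 2 h, then 100 nM PMA. After 48 h they were stained 1 h with 200 nM MitoTracker CMXRos in HBSS and counterstained with DAPI. Confocal imaging used rhodamine and DAPI filters, with five fields of view, and gentle washes between steps.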

THP-1 [7] = test: Antiinflammatory activity in human THP1 cells assessed as inhibition of PMA-induced CD-36 expression at 10 uM incubated for 2 hrs prior to PMA challenge measured after 36 hrs by RT-PCR analysis; format: functional, cell-based
Outline: (§3)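 THP-1 monocytes (ATCC; RPMI 1640, 10% FBS, 37 °C, 5% CO2) pretreated 2 h, then 100 nM PMA for 36 h. Total RNA extracted in TRIzol, cDNA made, and LOX-1 and CD-36 transcripts measured by RT-PCR with gene-specific primers; GAPDH served as loading control.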

THP-1 [8] = test: Antiinflammatory activity in human THP1 cells assessed as inhibition of PMA-induced increase in cell adherence at 10 uM incubated for 2 hrs prior to PMA challenge measured after 48 hrs by light microscopy; format: functional, cell-based; outline: as §2
[9] = biological target: Matrix metalloproteinase-9 (Homo sapiens) (UniProt P14780); test: Inhibition of MMP-9 in human THP1 cells assessed as inhibition of PMA-induced monocyte to macrophage transformation at 10 uM incubated for 2 hrs prior to PMA challenge measured after 48 hrs by gelation zymography; format: cell-based; conditions: THP-1
Matrix metalloproteinase-9 (Homo sapiens), sequence (P14780 whole entry): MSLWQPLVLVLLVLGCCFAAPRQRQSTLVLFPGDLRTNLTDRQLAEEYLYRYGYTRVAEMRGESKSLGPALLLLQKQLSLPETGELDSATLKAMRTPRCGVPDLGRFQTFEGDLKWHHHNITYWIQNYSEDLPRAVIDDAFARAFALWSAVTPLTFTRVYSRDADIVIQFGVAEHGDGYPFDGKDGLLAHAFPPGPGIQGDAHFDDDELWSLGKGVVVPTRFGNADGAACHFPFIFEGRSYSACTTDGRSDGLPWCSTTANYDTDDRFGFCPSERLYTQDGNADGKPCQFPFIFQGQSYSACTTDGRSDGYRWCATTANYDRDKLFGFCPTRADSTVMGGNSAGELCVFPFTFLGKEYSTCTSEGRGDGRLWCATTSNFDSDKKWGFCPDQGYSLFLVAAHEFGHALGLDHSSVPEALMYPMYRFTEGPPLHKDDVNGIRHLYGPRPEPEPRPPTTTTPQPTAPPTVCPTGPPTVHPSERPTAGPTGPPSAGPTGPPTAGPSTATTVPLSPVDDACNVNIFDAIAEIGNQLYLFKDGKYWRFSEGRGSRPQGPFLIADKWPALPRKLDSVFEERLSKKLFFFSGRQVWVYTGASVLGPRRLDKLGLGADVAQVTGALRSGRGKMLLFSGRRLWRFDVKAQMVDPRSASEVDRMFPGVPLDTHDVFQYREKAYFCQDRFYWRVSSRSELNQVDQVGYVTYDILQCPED
Outline: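 THP-1 monocytes were pretreated 2 h at 10 µM, then stimulated with 100 nM PMA for 48 h. Conditioned medium was run without reducing agent on 10% SDS-PAGE containing 0.1% gelatin. Gels were renatured 30 min in 0.25% Triton X-100 and developed overnight at room temperature in Tris/CaCl2/Brij 35 buffer.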

THP-1 [10] = test: Antiinflammatory activity in human THP1 cells assessed as inhibition of PMA-induced LOX-1 expression at 10 uM incubated for 2 hrs prior to PMA challenge measured after 36 hrs by RT-PCR analysis; format: functional, cell-based; outline: as §3

| IC50 (THP-1 [1]) | IC50 (THP-1 [3]) | IC50 (THP-1 [4]) | inhibition [9] | Compound | viability at 72 h, 20 µM [2] | inhibition (THP-1 [5]) | inhibition (THP-1 [6]) | inhibition (THP-1 [7]) | inhibition (THP-1 [8]) | inhibition (THP-1 [10]) |
| --- | --- | --- | --- | --- | --- | --- | --- | --- | --- | --- |
| 18.6 µM | – | – | – | CCc1ccc(CCOc2ccc(CC3SC(=O)NC3=O)cc2)nc1 (stereo not drawn) [PIOGLITAZONE] | – | – | – | – | – | – |
| > 20 µM | > 20 µM | > 20 µM | – | CCOC1=C(/C(C)=N/OCC(=O)Nc2cccc(OC)c2)N(C)S(=O)(=O)c2ccccc21 | 96.2% | – | – | – | – | – |
| > 20 µM | > 20 µM | > 20 µM | – | CCOC1=C(/C(C)=N/OCC(=O)Nc2c(F)cccc2F)N(C)S(=O)(=O)c2ccccc21 | 92.3% | – | – | – | – | – |
| > 20 µM | > 20 µM | > 20 µM | – | CCOC1=C(/C(C)=N/OCC(=O)Nc2ccc(OC)cc2)N(C)S(=O)(=O)c2ccccc21 | 94.2% | – | – | – | – | – |
| 5.7 µM | 16.7 µM | > 20 µM | – | CCOC1=C(/C(C)=N/OCC(=O)Nc2ccc(C(F)(F)F)cc2)N(C)S(=O)(=O)c2ccccc21 | 93% | – | – | – | – | – |
| > 20 µM | > 20 µM | > 20 µM | – | C/C(=N\OCC(=O)Nc1ccc(F)c(Cl)c1)C1=C(O)c2ccccc2S(=O)(=O)N1C | 95.1% | – | – | – | – | – |
| 4 µM | > 20 µM | 12.1 µM | Active | C/C(=N\OCC(=O)Nc1ccc(C(F)(F)F)cc1)C1=C(O)c2ccccc2S(=O)(=O)N1C | 93% | Active | Active | Active | Active | Active |
| > 20 µM | > 20 µM | > 20 µM | – | CCOC1=C(/C(C)=N/OCC(=O)Nc2cccc(F)c2)N(C)S(=O)(=O)c2ccccc21 | 92% | – | – | – | – | – |
| – | – | > 20 µM | – | CN1C(C(=O)Nc2ccccn2)=C(O)c2ccccc2S1(=O)=O [PIROXICAM] | – | – | – | – | – | – |
| 2.5 µM | > 20 µM | 6 µM | 75% | C/C(=N\OCC(=O)Nc1ccc(Cl)c(C(F)(F)F)c1)C1=C(O)c2ccccc2S(=O)(=O)N1C | 91.2% | Active | Active | Active | Active | Active |
| > 20 µM | > 20 µM | > 20 µM | – | CCOC1=C(/C(C)=N/OCC(=O)Nc2ccc(Cl)c(C(F)(F)F)c2)N(C)S(=O)(=O)c2ccccc21 | 90.2% | – | – | – | – | – |
| > 20 µM | > 20 µM | > 20 µM | – | CCOC1=C(/C(C)=N/OCC(=O)Nc2ccccc2)N(C)S(=O)(=O)c2ccccc21 | 93% | – | – | – | – | – |
| > 20 µM | > 20 µM | > 20 µM | – | CCOC1=C(/C(C)=N/OCC(=O)Nc2ccc(F)c(Cl)c2)N(C)S(=O)(=O)c2ccccc21 | 97.5% | – | – | – | – | – |
| > 20 µM | > 20 µM | > 20 µM | – | C/C(=N\OCC(=O)Nc1ccccc1)C1=C(O)c2ccccc2S(=O)(=O)N1C | 94.1% | – | – | – | – | – |
| > 20 µM | > 20 µM | > 20 µM | – | C/C(=N\OCC(=O)Nc1c(F)cccc1F)C1=C(O)c2ccccc2S(=O)(=O)N1C | 92.2% | – | – | – | – | – |
| > 20 µM | > 20 µM | > 20 µM | – | COc1cccc(NC(=O)CO/N=C(\C)C2=C(O)c3ccccc3S(=O)(=O)N2C)c1 | 92.5% | – | – | – | – | – |
| 9.4 µM | > 20 µM | > 20 µM | – | C/C(=N\OCC(=O)Nc1cccc(F)c1)C1=C(O)c2ccccc2S(=O)(=O)N1C | 95.5% | – | – | – | – | – |
| > 20 µM | > 20 µM | > 20 µM | – | COc1ccc(NC(=O)CO/N=C(\C)C2=C(O)c3ccccc3S(=O)(=O)N2C)cc1 | 97.5% | – | – | – | – | – |
